Active and inactive are the calls of the source. The rule behind the calls is not given here.
Legend:
Influenza A virus [1] = test: Antiviral activity against Influenza virus A/PR/8/34 infected in MDCK cells assessed as reduction in viral titer after 48 hrs by hemagglutinination assay; assay type: functional; settings: for Activity: A/Puerto Rico/8/1934(H1N1)
Method in brief: (§1)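 MDCK monolayers grown to confluence in Iscove medium with 10% FBS and 2 mM L-glutamine. Infected with A/PR/8/34 at MOI 0.1 for 48 h in growth medium with 0.3% BSA, 0.22% bicarbonate and TPCK-trypsin. Compound or DMSO added at the start of infection and kept throughout. Supernatant titre measured by TCID50 on MDCK cells using hemagglutination (Reed–Muench).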

Influenza A virus [2] = test: Antiviral activity against Influenza virus A/PR/8/34 infected in MDCK cells assessed as reduction in viral titer at 50 uM after 48 hrs by hemagglutinination assay; assay type: functional, organism-based; settings: A/Puerto Rico/8/1934(H1N1)
Method in brief: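 Confluent MDCK monolayers infected with A/PR/8/34 at MOI 0.1, with compound at 50 µM present for the entire 48 h. Viral titre in supernatants expressed as logTCID50, read by hemagglutination on MDCK cells (Reed–Muench). DMSO-treated infected cells served as control.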

Influenza A virus [3] = test: Antiviral activity against Influenza virus A/PR/8/34 infected in MDCK cells assessed as reduction in viral titer at 50 uM after 48 hrs by hemagglutinination assay relative to untreated control; assay type: functional, A/Puerto Rico/8/1934(H1N1)
Method in brief: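 MDCK monolayers infected with A/PR/8/34 at MOI 0.1 for 48 h, with 50 µM compound throughout. Supernatant logTCID50 determined by hemagglutination (Reed–Muench). Fold decrease obtained by subtracting each logTCID50 from the DMSO-control value and taking the inverse log.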

MDCK = test: Cytotoxicity against MDCK cells up to 100 uM after 48 hrs; assay type: cell-based, Canis lupus familiaris; settings: dog
Influenza A virus [4] = test: Antiviral activity against Influenza virus A/PR/8/34 infected in MDCK cells assessed as log reduction in viral replication at 1 uM after 48 hrs by hemagglutinination assay relative to control; assay type: functional, A/Puerto Rico/8/1934(H1N1); method in brief: as §1

O=C(NCCCc1ccccc1)c1ccccc1Br
Activity (Influenza A virus [1]): inactive

O=C(CCc1ccccc1O)Nc1ccccc1
Activity (Influenza A virus [1]): Active

Nc1ccc([N+](=O)[O-])cc1C(=O)NCCCc1ccccc1
Activity (Influenza A virus [1]): Active

O=C(N/N=C/c1ccc(Cl)cc1)c1ccccc1O
Activity (Influenza A virus [2]): Active

CN(CCCc1ccccc1)C(=O)c1ccccc1O
Activity (Influenza A virus [1]): Active

O=C(NCCCc1ccccc1)c1cccc(O)c1
log10 TCID50 (Influenza A virus [1]): 6.2
fold change (FC) (Influenza A virus [3]): 200

O=C(NCCCc1ccccc1)c1ccccn1
Activity (Influenza A virus [1]): Active

O=C(NCCCc1ccccc1)c1ccc(O)cc1
log10 TCID50 (Influenza A virus [1]): 6.5
fold change (FC) (Influenza A virus [3]): 100

O=C(NCCCc1ccccc1)c1ccccc1Cl
Activity (Influenza A virus [1]): Active

COc1ccc(/C=N/NC(=O)c2ccccc2O)cc1
Activity (Influenza A virus [2]): Active

O=C(NCCCc1ccccc1)c1cc2ccccc2cc1O
Activity (Influenza A virus [1]): Active

O=C(CCCc1ccccc1)Nc1ccccc1O
Activity (Influenza A virus [1]): Active

O=C(N/N=C/c1ccc([N+](=O)[O-])cc1)c1ccccc1O
Activity (Influenza A virus [2]): Active

O=C(NCCc1ccccc1)c1ccccc1O
log10 TCID50 (Influenza A virus [1]): 7.1
fold change (FC) (Influenza A virus [3]): 25

O=C(CCc1ccccc1O)NCc1ccccc1
Activity (Influenza A virus [1]): Active

O=C(NCCCc1ccccc1)c1ccccc1[N+](=O)[O-]
log10 TCID50 (Influenza A virus [1]): 6.5
fold change (FC) (Influenza A virus [3]): 100

O=C(Cc1ccccc1O)NCCc1ccccc1
Activity (Influenza A virus [1]): Active

O=C(NCCCc1ccccc1)c1ccccc1F
Activity (Influenza A virus [1]): inactive

COc1ccccc1C(=O)NCCCc1ccccc1
log10 TCID50 (Influenza A virus [1]): 5.8
fold change (FC) (Influenza A virus [3]): 500

O=C(NCCCCc1ccccc1)c1ccccc1O
Activity (Influenza A virus [2]): Active

O=C(NCCCc1ccccc1)c1ccc2c(c1)OCO2
Activity (Influenza A virus [1]): Active

O=C(NCCCc1ccccc1)c1ccccc1O
log10 TCID50 (Influenza A virus [1]): 5.7
Activity (MDCK): Non-toxic
fold change (FC) (Influenza A virus [3]): 630

O=C(NCCCc1ccccc1)c1nccc2ccccc12
Activity (Influenza A virus [1]): Active

Nc1ccc(C(=O)NCCCc2ccccc2)c(O)c1
Activity (Influenza A virus [1]): Active

Cc1ccccc1C(=O)NCCCc1ccccc1
log10 TCID50 (Influenza A virus [1]): 6.3
fold change (FC) (Influenza A virus [3]): 158

O=C(NCCOc1ccccc1)c1ccccc1O
Activity (Influenza A virus [1]): Active

Nc1ccc(Cl)cc1C(=O)NCCCc1ccccc1
Activity (Influenza A virus [1]): Active

O=C(NCCCc1ccccc1)c1ccccc1I
Activity (Influenza A virus [1]): Active

O=C(NCCCc1ccccc1)c1c(O)ccc2ccccc12
Activity (Influenza A virus [1]): Active

O=C(N/N=C/c1ccc(O)cc1)c1ccccc1O
Activity (Influenza A virus [2]): Active

O=C(NCCCc1ccccc1)c1ccc2ccccc2n1
Activity (Influenza A virus [1]): Active

COc1ccc(N)c(C(=O)NCCCc2ccccc2)c1
Activity (Influenza A virus [1]): Active

O=C(NCCCc1ccccc1)c1cc2ccccc2cn1
Activity (Influenza A virus [1]): Active

O=C(NCCCc1ccccc1)c1ccccc1
log10 TCID50 (Influenza A virus [1]): 6.8
fold change (FC) (Influenza A virus [3]): 50

O=C(N/N=C/c1ccc2c(c1)CCC2)c1ccccc1O
log10 TCID50 (Influenza A virus [1]): 7.1
Activity (Influenza A virus [2]): Active
Activity (MDCK): Non-toxic
fold change (FC) (Influenza A virus [3]): 25

Nc1ccccc1C(=O)NCCOc1ccccc1
Activity (Influenza A virus [1]): Active

O=C(N/N=C/c1ccc2ccccc2c1)c1ccccc1O
Activity (Influenza A virus [2]): Active

N#Cc1ccccc1C(=O)NCCCc1ccccc1
Activity (Influenza A virus [1]): Active

Nc1ccccc1C(=O)NCCCc1ccccc1
FC (Influenza A virus [4]): >2
Activity (Influenza A virus [1]): Active
Activity (MDCK): Non-toxic

O=C(NCCCc1ccccc1)c1ccc2ccccc2c1O
Activity (Influenza A virus [1]): Active

O=C(N/N=C/c1ccccc1)c1ccccc1O
Activity (Influenza A virus [2]): Active

From ChEMBL document CHEMBL1926504, “Design, synthesis, and evaluation of novel small molecule inhibitors of the influenza virus protein NS1” (Bioorg Med Chem, 2012)
